Assay results reported in ChEMBL document CHEMBL5029188.

What was measured:
[1] = test system: SARS-CoV-2; test: Antiviral activity against SARS CoV-2 infected in African green monkey Vero cells assessed as inhibition of viral replication incubated for 48 to 72 hrs by plaque reduction assay; assay type: functional, organism-based; conditions: Severe acute respiratory syndrome coronavirus 2, Vero
[2] = test system: HEK-293T; test: Cytotoxicity against HEK293T cells assessed as reduction in cell viability measured after 72 hrs by CytoTox 96 nonradioactive cytotoxicity assay; assay type: cell-based; conditions: human
Summary of the method: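 HEK293T cells were exposed to compound at 1 to 100 μM for 72 h. Cytotoxicity was read with a CytoTox 96 nonradioactive kit, and CC50 was fitted with a variable-slope curve.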

[3] = Inhibition of MERS CoV 3C like protease using FAM-SAVLQ/SG-QLX520 as substrate pretreated for 30 mins followed by substrate addition and measured after 1 hr by FRET assay; parameters: species or system Middle East respiratory syndrome-related coronavirus
[4] = Inhibition of SARS CoV-2 3C like protease using FAM-SAVLQ/SG-QLX520 as substrate pretreated for 1 hr followed by substrate addition and measured after 1 hr by FRET assay; parameters: species or system Severe acute respiratory syndrome coronavirus 2
Summary of the method: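 SARS-CoV-2 3CLpro was expressed from pET-28a(+). It was preincubated with serial compound dilutions at 37°C for 1 h in 20 mM HEPES pH 8, 200 mM NaCl, 0.4 mM EDTA, 60% glycerol and 6 mM DTT. IC50 came from a variable-slope fit, averaging at least two determinations.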

[5] = Inhibition of SARS CoV-2 3C like protease expressed in HEK293T cells transfected with pGlo-VRLQS incubated for 6 hrs by firefly/renilla luciferase reporter assay; assay type: cell-based; conditions: Severe acute respiratory syndrome coronavirus 2, HEK-293T
Summary of the method: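 HEK293T cells, one day old, were co-transfected with pR-SARS-CoV-2 3CLpro (3CLpro gene in a PRRSV replicon, between ORF1b and 2a) and pGlo-VRLQS (caged firefly luciferase with a VRLQS cleavage site, plus Renilla control). C145A-mutant and mock transfections served as negative controls. Next morning, serial compound dilutions were added for 6 h at 37 C. Read-out was the firefly/Renilla ratio, and EC50 came from a variable-slope fit.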

SMILES	EC50 [1] [nM]	CC50 [2] [nM]	IC50 [3] [nM]	IC50 [4] [nM]	EC50 [5] [nM]
CC(C)C[C@H](NC(=O)OCc1ccccc1)C(=O)N[C@@H](C[C@@H]1CCNC1=O)C(O)S(=O)(=O)O (some centres not stated)	230				
CC(C)C[C@H](NC(=O)OCc1cccc(F)c1)C(=O)N[C@H](C=O)C[C@@H]1CCNC1=O		> 100000	70	350	5280
[2H]C([2H])(OC(=O)N[C@@H](CC(C)C)C(=O)N[C@H](C=O)C[C@@H]1CCNC1=O)c1c(F)c(F)c(F)c(F)c1F				470	
CCCC[C@H]1CC[C@H](OC(=O)N[C@@H](CC(C)C)C(=O)N[C@H](C=O)C[C@@H]2CCNC2=O)CC1		55000	120	170	4840
CCCCC(OC(=O)N[C@@H](CC(C)C)C(=O)N[C@H](C=O)C[C@@H]1CCNC1=O)C1CCC(F)(F)CC1 (some centres not stated)				190	
[2H]C([2H])(OC(=O)N[C@@H](CC(C)C)C(=O)N[C@@H](C[C@@H]1CCNC1=O)C(O)S(=O)(=O)[O-])c1c(F)c(F)c(F)c(F)c1F.[Na+] (some centres not stated)				600	
CC(C)C[C@H](NC(=O)OC1CCC(C)(C)CC1)C(=O)N[C@H](C=O)C[C@@H]1CCNC1=O		> 100000	120	250	3480
CC(C)C[C@H](NC(=O)OC[C@H]1CC[C@H](C(F)(F)F)CC1)C(=O)N[C@H](C=O)C[C@@H]1CCNC1=O				250	
CC(C)C[C@H](NC(=O)OC(c1ccccc1)C1CCC(F)(F)CC1)C(=O)N[C@@H](C[C@@H]1CCNC1=O)C(O)S(=O)(=O)O (some centres not stated)	700	> 100000	50	170	1450
CC(C)C[C@H](NC(=O)OCc1ccc(F)cc1)C(=O)N[C@H](C=O)C[C@@H]1CCNC1=O				390	
CC(C)C[C@H](NC(=O)O[C@H]1CC[C@H](c2ccccc2)CC1)C(=O)N[C@@H](C[C@@H]1CCNC1=O)C(O)S(=O)(=O)O (some centres not stated)				230	
CC(C)C[C@H](NC(=O)OC(C)(C)C1CCC(F)(F)CC1)C(=O)N[C@@H](C[C@@H]1CCNC1=O)C(O)S(=O)(=O)O (some centres not stated)				1250	
CC(C)C[C@H](NC(=O)OC(C)C1CCC(F)(F)CC1)C(=O)N[C@@H](C[C@@H]1CCNC1=O)C(O)S(=O)(=O)O (some centres not stated)				260	
CC(C)C[C@H](NC(=O)OC1CCC(C)(C)CC1)C(=O)N[C@@H](C[C@@H]1CCNC1=O)C(O)S(=O)(=O)O (some centres not stated)		> 100000	120	240	1670
CC(C)C[C@H](NC(=O)OCc1c(F)c(F)c(F)c(F)c1F)C(=O)N[C@H](C=O)C[C@@H]1CCNC1=O		> 100000	50		3270
CCCC(OC(=O)N[C@@H](CC(C)C)C(=O)N[C@@H](C[C@@H]1CCNC1=O)C(O)S(=O)(=O)O)c1ccccc1 (some centres not stated)		> 100000	130	210	3720
CCCC(OC(=O)N[C@@H](CC(C)C)C(=O)N[C@H](C=O)C[C@@H]1CCNC1=O)c1ccccc1 (some centres not stated)		> 100000	80	330	2390
CC(C)C[C@H](NC(=O)OCc1ccccc1F)C(=O)N[C@@H](C[C@@H]1CCNC1=O)C(O)S(=O)(=O)O (some centres not stated)				380	
CC(C)C[C@H](NC(=O)OC(Cc1ccccc1)C1CCC(F)(F)CC1)C(=O)N[C@@H](C[C@@H]1CCNC1=O)C(O)S(=O)(=O)O (some centres not stated)		> 100000	140	290	3500
CC(C)C[C@H](NC(=O)O[C@H]1CC[C@H](C(C)C)CC1)C(=O)N[C@@H](C[C@@H]1CCNC1=O)C(O)S(=O)(=O)O (some centres not stated)				240	
[2H]C([2H])(OC(=O)N[C@@H](CC(C)C)C(=O)N[C@@H](C[C@@H]1CCNC1=O)C(O)S(=O)(=O)[O-])[C@H]1CC[C@H](CCC)CC1.[Na+] (some centres not stated)				330	
CC(C)C[C@H](NC(=O)OC(Cc1ccccc1)c1ccccc1)C(=O)N[C@H](C=O)C[C@@H]1CCNC1=O (some centres not stated)				500	
[2H]C([2H])(OC(=O)N[C@@H](CC(C)C)C(=O)N[C@H](C=O)C[C@@H]1CCNC1=O)[C@H]1CC[C@H](CCC)CC1				330	
CC(C)C[C@H](NC(=O)OC[C@H]1CC[C@@H](C(F)(F)F)CC1)C(=O)N[C@@H](C[C@@H]1CCNC1=O)C(O)S(=O)(=O)O (some centres not stated)				200	

SMILES	EC50 [1] [nM]	CC50 [2] [nM]	IC50 [3] [nM]	IC50 [4] [nM]	EC50 [5] [nM]
CC(C)C[C@H](NC(=O)OCc1ccc(F)cc1)C(=O)N[C@@H](C[C@@H]1CCNC1=O)C(O)S(=O)(=O)O (some centres not stated)				400	
CC(C)C[C@H](NC(=O)OCC1CCC(F)(F)CC1)C(=O)N[C@H](C=O)C[C@@H]1CCNC1=O			80		
CC(C)C[C@H](NC(=O)O[C@H]1CC[C@H](C(C)C)CC1)C(=O)N[C@H](C=O)C[C@@H]1CCNC1=O				240	
CC(C)C[C@H](NC(=O)OCc1ccccc1F)C(=O)N[C@H](C=O)C[C@@H]1CCNC1=O				340	
[2H]C([2H])(OC(=O)N[C@@H](CC(C)C)C(=O)N[C@@H](C[C@@H]1CCNC1=O)C(O)S(=O)(=O)[O-])C1CCC(F)(F)CC1.[Na+] (some centres not stated)				210	
CC(C)C[C@H](NC(=O)O[C@H]1CC[C@H](c2ccccc2)CC1)C(=O)N[C@H](C=O)C[C@@H]1CCNC1=O				220	
CC(C)C[C@H](NC(=O)OCC1CCC(F)(F)CC1)C(=O)N[C@@H](C[C@@H]1CCNC1=O)C(O)S(=O)(=O)O (some centres not stated)			100		
CCC[C@H]1CC[C@H](COC(=O)N[C@@H](CC(C)C)C(=O)N[C@@H](C[C@@H]2CCNC2=O)C(O)S(=O)(=O)O)CC1 (some centres not stated)		44000	110	200	4430
CC(C)C[C@H](NC(=O)OC[C@H]1CC[C@H](C(F)(F)F)CC1)C(=O)N[C@@H](C[C@@H]1CCNC1=O)C(O)S(=O)(=O)O (some centres not stated)				190	
CC(C)C[C@H](NC(=O)OC(c1ccccc1)C1CCC(F)(F)CC1)C(=O)N[C@H](C=O)C[C@@H]1CCNC1=O (some centres not stated)		> 100000	40	130	1030
CCCCC(OC(=O)N[C@@H](CC(C)C)C(=O)N[C@@H](C[C@@H]1CCNC1=O)C(O)S(=O)(=O)O)C1CCC(F)(F)CC1 (some centres not stated)				270	
CCC[C@H]1CC[C@H](OC(=O)N[C@@H](CC(C)C)C(=O)N[C@@H](C[C@@H]2CCNC2=O)C(O)S(=O)(=O)O)CC1 (some centres not stated)				190	
[2H]C([2H])(OC(=O)N[C@@H](CC(C)C)C(=O)N[C@@H](C[C@@H]1CCNC1=O)C(O)S(=O)(=O)[O-])c1ccc(F)cc1.[Na+] (some centres not stated)				320	
CC(C)C[C@H](NC(=O)OC[C@H]1CC[C@@H](C(F)(F)F)CC1)C(=O)N[C@H](C=O)C[C@@H]1CCNC1=O				230	
CC(C)C[C@H](NC(=O)OC(C)(C)C1CCC(F)(F)CC1)C(=O)N[C@H](C=O)C[C@@H]1CCNC1=O				1200	
[2H]C([2H])(OC(=O)N[C@@H](CC(C)C)C(=O)N[C@H](C=O)C[C@@H]1CCNC1=O)c1ccc(F)cc1				390	
CC(C)C[C@H](NC(=O)OCc1cccc(F)c1)C(=O)N[C@@H](C[C@@H]1CCNC1=O)C(O)S(=O)(=O)O (some centres not stated)		> 100000	70	360	3400
CC(C)C[C@H](NC(=O)OC(Cc1ccccc1)C1CCC(F)(F)CC1)C(=O)N[C@H](C=O)C[C@@H]1CCNC1=O (some centres not stated)		> 100000	100	310	2950
CC(C)C[C@H](NC(=O)OC(Cc1ccccc1)c1ccccc1)C(=O)N[C@@H](C[C@@H]1CCNC1=O)C(O)S(=O)(=O)O (some centres not stated)				310	
CC(C)C[C@H](NC(=O)OCc1c(F)c(F)c(F)c(F)c1F)C(=O)N[C@@H](C[C@@H]1CCNC1=O)C(O)S(=O)(=O)O (some centres not stated)		> 100000	80		4840
CCCC[C@H]1CC[C@H](OC(=O)N[C@@H](CC(C)C)C(=O)N[C@@H](C[C@@H]2CCNC2=O)C(O)S(=O)(=O)O)CC1 (some centres not stated)	850	58000	150		4230
CC(C)C[C@H](NC(=O)OC(C)C1CCC(F)(F)CC1)C(=O)N[C@H](C=O)C[C@@H]1CCNC1=O (some centres not stated)				260	
CCC[C@H]1CC[C@H](OC(=O)N[C@@H](CC(C)C)C(=O)N[C@H](C=O)C[C@@H]2CCNC2=O)CC1				250	
